SENP8 block-1 = SENP8 protease inhibitors, primary screen, biochemical, luminescence; Sentrin-specific protease 8 (Homo sapiens), Q96LD8; purified SENP8, Z-RLRGG-aminoluciferin cleavage; inhibition, % at 10 µM; hit rate 1.2% among 330,000; AID 2540, 2010; in the data active = inhibition above about 50%
Target sequence (Q96LD8 whole entry, looked up): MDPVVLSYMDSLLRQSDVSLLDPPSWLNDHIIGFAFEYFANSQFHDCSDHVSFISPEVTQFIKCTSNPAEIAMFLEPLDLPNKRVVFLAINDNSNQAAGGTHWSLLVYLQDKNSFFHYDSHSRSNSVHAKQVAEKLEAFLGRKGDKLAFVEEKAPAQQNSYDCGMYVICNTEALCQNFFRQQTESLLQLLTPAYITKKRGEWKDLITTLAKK
SENP1 FRET inh = human SENP1 catalytic domain inhibitors, primary screen, biochemical, FRET, uHTS | recombinant SENP1 catalytic domain, CyPet-SUMO1-YPet FRET cleavage | inhibition, % at 10 µM | hit rate 0.21% among 360,000 | AID 624204, 2012;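 active = inhibition at least 30% at 10 µM, raw YFP signal under a set limit, fluorescence ratio 0.5 to 1.5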
Target sequence (Q9P0U3 419-644 limits assumed): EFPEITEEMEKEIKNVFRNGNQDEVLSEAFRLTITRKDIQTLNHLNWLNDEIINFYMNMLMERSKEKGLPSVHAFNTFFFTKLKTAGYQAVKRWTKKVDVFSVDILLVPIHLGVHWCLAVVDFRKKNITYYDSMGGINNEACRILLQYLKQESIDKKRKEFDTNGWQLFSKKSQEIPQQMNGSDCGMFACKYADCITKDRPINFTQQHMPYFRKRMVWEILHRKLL
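System: Recombinant human SENP1 catalytic domain, His6-tagged | Incubation: Enzyme reaction for 50 min at room temperature, dark | Medium: Tris pH 8 with BME, BSA, NP40 and catalase | Also added: 25 nM SUMO1 FRET substrate | Compound: 10 µM single point, 0.5% DMSO | Measured by: FRET fluorescence in CFP and YFP emission channels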
SENP6 inh = SENP6 protease inhibitors, primary screen, biochemical, luminescence, uHTS; hit rate 1.8% among 330,000; Recombinant SENP6 catalytic domain, aminoluciferin luminescence; inhibition, % at 10 µM; Sentrin-specific protease 6 (Homo sapiens), Q9GZR1; AID 2599, 2010;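 active = inhibition above about 50% at the single tested dose, limit read from the data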
SENP7 block = SENP7 protease inhibitors, primary screen, biochemical, luminescence, uHTS; hit rate 1.5% among 330,000; Sentrin-specific protease 7 (Homo sapiens), Q9BQF6; inhibition, % at 5 µM; recombinant SENP7, Z-RLRGG-aminoluciferin luminescence, 40 min; AID 434973, 2010;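 active = inhibition above about 50% at the single test dose, limit read from the data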
SENP8 block-2 = human SENP8 protease inhibitors, primary screen, biochemical, fluorescence, Nedd8 protein substrate, uHTS. hit rate 0.64% among 360,000. AID 602440, 2012. Sentrin-specific protease 8 (Homo sapiens), Q96LD8. inhibition, % at 20 µM. recombinant SENP8; in the data active = inhibition mostly above about 40%, no sharp cut-off; inactive = mostly below about 27%
SENP8 conf = SENP8 protease inhibitors, retest, confirmation, biochemical, luminescence, single concentration; hit rate 40% among 6,200; inhibition, % at 12.5 µM; Recombinant SENP8, Z-RLRGG-aminoluciferin luminescence, 60 min; shares compounds with SENP7 block;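 active = mean inhibition across replicates above about 50%, limit read from the data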
SENP6 conf = SENP6 protease inhibitors, confirmation, biochemical, luminescence, single concentration; shares compounds with SENP7 block; recombinant SENP6, Z-RLRGG-aminoluciferin luminescence; inhibition, % at 12.5 µM; hit rate 58% among 6,200
SENP7 confirm = SENP7 protease inhibitors, retest, confirmation, biochemical, luminescence, single concentration; shares compounds with SENP7 block; recombinant SENP7, Z-RLRGG-aminoluciferin luminescence, 40 min; inhibition, % at 12.5 µM; hit rate 69% among 6,200; AID 488917, 2010
Casp3 select = caspase-3 protease inhibitors, confirmation, selectivity assay for SENP inhibitor project, biochemical, single concentration. shares compounds with SENP7 block. purified caspase-3, Z-DEVD-aminoluciferin luminescence, 60 min. inhibition, % at 12.5 µM. hit rate 60% among 6,200. AID 488918, 2010;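 active = mean inhibition above about 50%, limit read from the data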
Luc interf = luminescence interference (SENP counter-screen). inhibition, % at 12.5 µM. hit rate 39% among 6,200. AID 488919. shares compounds with SENP7 block. Pre-incubated SENP8/Z-RLRGG-aminoluciferin, luciferase luminescence interference;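 active = mean inhibition above about 50% when retested at one dose, limit read from the data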
Numbers stand for hits; i = inactive; nt = not tested or not shown. Rows were chosen to be rich in hits. Some 2.5% of all compounds tested hit in one or more screens of this group.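 Rule for the calls, unless noted: active = mean inhibition above about 50% in the one-dose retest (limit read from the data); inactive = the rest.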

SMILES	SENP8 block-1	SENP1 FRET inh	SENP6 inh	SENP7 block	SENP8 block-2	SENP8 conf	SENP6 conf	SENP7 confirm	Casp3 select	Luc interf
CCOC(=O)C1=CCN(S(=O)(=O)c2ccc(C)cc2)C1c1cccc(Cl)c1 (centres undefined)	nt	i	nt	nt	i	nt	nt	nt	nt	nt
COc1cccc(/C=N/Nc2ccccc2C(=O)O)c1O	88	i	93	79	i	94	94	99	92	93
CCn1cnc2sc(-c3ccccc3)cc2c1=O	i	i	58.2	i	i	i	i	64.7	i	i
O=C1/C(=C/Nc2cccc([N+](=O)[O-])c2)CCc2ccccc21	60.9	i	i	i	i	i	80.7	92.5	60.2	i
Cc1ccc(NC(=O)CSc2ccc3c(c2)OCCO3)nc1	i	i	i	i	i	nt	nt	nt	nt	nt
COc1ccc(-c2nsc3c(N4CCCCC4)ncnc23)cc1	92	i	67	95	i	i	i	i	i	i
COCC(C)n1c(C)cc(C(=O)COC(=O)c2n[nH]c3ccccc23)c1C (centres undefined)	i	i	55	i	i	i	i	67	i	i
CCNC(=O)NC(=O)COC(=O)c1ccccc1SCC(=O)NC(=O)NCC	93	i	95	93	i	96	96	102	98	85
COc1ccc2c(c1)Cc1sc(NC(=O)c3ccco3)nc1-2	88	i	92	95	i	i	i	87	64	78
COc1ccc(/C=C2/SC(=S)N(CC(=O)O)C2=O)cc1OCc1ccc(Cl)cc1	i	i	i	i	i	nt	nt	nt	nt	nt
c1cn2cc(-c3ccc4c(c3)OCO4)nc2s1	50.2	i	72.6	63.8	i	59.3	56.4	85.3	79.0	71.9
Cc1ccc(C(=O)c2ccc([N+](=O)[O-])cc2)cc1	i	i	i	i	i	nt	nt	nt	nt	nt
C[C@@H](NC(=O)[C@@H]1Cc2ccccc2CN1C(=O)OC(C)(C)C)C(=O)NCC1CCCO1 (some centres undefined)	i	i	i	i	i	nt	nt	nt	nt	nt
Nc1ccccc1C(=O)N1CCc2ccccc21	i	i	55	i	i	i	i	i	i	55
COc1cc(OC)cc(C(=O)Nc2nc3ccc(S(C)(=O)=O)cc3s2)c1	91	i	86	98	i	93	96	101	96	92
O=C(c1coc2ccc(O)cc12)C1CC1	i	i	i	i	i	nt	nt	nt	nt	nt
COc1ccc2cc3cc(C(=O)N4CCN(C5CCCCC5)CC4)oc3nc2c1	i	i	i	i	i	nt	nt	nt	nt	nt
CN1C(=O)[C@@](O)(c2cn(C)c3ccccc23)c2cc(Br)ccc21	nt	i	nt	nt	i	nt	nt	nt	nt	nt
N#Cc1c(NC(=O)c2ccccc2)sc2c1CCC2	i	i	63	i	i	i	i	i	i	i
CCOC(=O)CSc1ccc(-c2nc3cc(C)c(C)cc3[nH]2)cn1	i	i	i	i	i	nt	nt	nt	nt	nt
Cc1ccccc1N1CCN(C2CCCN(C(=O)CCn3cnnn3)C2)CC1 (centres undefined)	i	i	i	i	i	nt	nt	nt	nt	nt
O=C(Nc1nc2ccccc2[nH]1)c1ccc(Cl)cc1	87	i	93	90	i	i	92	100	93	i

Compound activity from PubChem BioAssay.
